Experimental data published in ChEMBL document CHEMBL1152571, “Synthesis and biological evaluation of 4-fluoroproline and 4-fluoropyrrolidine-2-acetic acid derivatives as new GABA uptake inhibitors” (Bioorg Med Chem, 2009).

Experiments:
[1] = target: Sodium- and chloride-dependent GABA transporter 1 (Mus musculus, UniProt P31648); test: Inhibition of GAT1 in mouse D8 cells assessed as [3H]GABA transport by liquid scintillation counting; format: cell-based
How it was run: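 D8 cells expressing mouse GAT-1 were grown in RPMI 1640 with 10% FBS to near confluence (about 60,000 cells/well), rinsed with PBS and preincubated 10 min at room temperature in HBSS. [3H]GABA was added (151 nM final) for 20 min at room temperature. Uptake was stopped by aspiration and three rapid cold-PBS washes, and cells were lysed in 2 N NaOH. Uptake was counted by scintillation, giving IC50.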

GABA transporter 3 = target: T1, GABA transporter 3 (Mus musculus, UniProt P31649); test: Inhibition of GAT3 in mouse D8 cells assessed as [3H]GABA transport by liquid scintillation counting; format: cell-based
T1 sequence (P31649 whole entry): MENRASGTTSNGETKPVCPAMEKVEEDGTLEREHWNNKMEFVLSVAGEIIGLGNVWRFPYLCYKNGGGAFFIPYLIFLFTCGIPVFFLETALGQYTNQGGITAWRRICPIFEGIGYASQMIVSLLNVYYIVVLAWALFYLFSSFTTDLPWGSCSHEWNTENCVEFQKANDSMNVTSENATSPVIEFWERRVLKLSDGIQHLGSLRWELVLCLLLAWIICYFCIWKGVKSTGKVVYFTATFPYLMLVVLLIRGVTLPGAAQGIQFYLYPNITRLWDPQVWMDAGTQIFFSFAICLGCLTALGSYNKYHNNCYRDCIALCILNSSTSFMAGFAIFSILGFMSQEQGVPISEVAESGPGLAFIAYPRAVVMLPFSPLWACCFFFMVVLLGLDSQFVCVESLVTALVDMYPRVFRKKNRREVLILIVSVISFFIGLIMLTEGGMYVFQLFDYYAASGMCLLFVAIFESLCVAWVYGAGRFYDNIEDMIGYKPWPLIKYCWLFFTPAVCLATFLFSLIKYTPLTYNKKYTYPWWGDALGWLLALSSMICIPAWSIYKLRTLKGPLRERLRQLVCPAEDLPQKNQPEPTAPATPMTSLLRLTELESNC

Structure (SMILES) | IC50 [1] [µM] | IC50 (GABA transporter 3) [µM]
Cc1ccsc1C(=CCCN1C[C@@H](O)C[C@H]1CC(=O)O)c1sccc1C | 5.14 | –
O=C(O)C[C@@H]1C[C@@H](O)CN1CCC=C(c1ccccc1)c1ccccc1 | 3.29 | > 100
Cc1ccsc1C(=CCCN1C[C@@H](F)C[C@H]1C(=O)O)c1sccc1C | 18 | –
O=C(O)[C@@H]1C[C@@H](O)CN1CCC=C(c1ccccc1)c1ccccc1 | 79.6 | > 100
Cc1ccsc1C(=CCCN1C[C@@H](F)C[C@@H]1CC(=O)O)c1sccc1C | 4.94 | –
Cc1ccsc1C(=CCCN1C[C@H](F)C[C@@H]1CC(=O)O)c1sccc1C | 2.97 | –
Cc1ccsc1C(=CCCN1CCC[C@H]1CC(=O)O)c1sccc1C | 0.34 | 26.6
Cc1ccsc1C(=CCCN1CCC[C@H]1C(=O)O)c1sccc1C | 0.65 | –
Cc1ccsc1C(=CCCN1C[C@H](O)C[C@H]1CC(=O)O)c1sccc1C | 3.15 | > 100
Cc1ccsc1C(=CCCN1CCC[C@@H](C(=O)O)C1)c1sccc1C [TIAGABINE] | 0.191 | –

The remaining lines, values ahead:

IC50 [1] [µM] | IC50 (GABA transporter 3) [µM] | Structure (SMILES)
4.92 | – | O=C(O)C[C@@H]1C[C@H](O)CN1CCC=C(c1ccccc1)c1ccccc1
2.56 | 309 | O=C(O)[C@@H]1CCCN1CCC=C(c1ccccc1)c1ccccc1
0.4 | 64.8 | O=C(O)C[C@@H]1CCCN1CCC=C(c1ccccc1)c1ccccc1
67.4 | – | O=C(O)[C@@H]1C[C@@H](F)CN1CCC=C(c1ccccc1)c1ccccc1
3.96 | – | O=C(O)C[C@H]1C[C@@H](F)CN1CCC=C(c1ccccc1)c1ccccc1
> 100 | – | O=C(O)[C@@H]1C[C@H](F)CN1CCC=C(c1ccccc1)c1ccccc1
12.8 | – | Cc1ccsc1C(=CCCN1C[C@H](F)C[C@H]1C(=O)O)c1sccc1C
5.81 | – | O=C(O)C[C@H]1C[C@H](F)CN1CCC=C(c1ccccc1)c1ccccc1
